Data: ChEMBL document CHEMBL1151697, “Synthesis and structure-activity relationships for biphenyl H3 receptor antagonists with moderate anti-cholinesterase activity” (Bioorg Med Chem, 2008)
The source made the active and inactive calls. No cut-off for these calls is given here.

Assays:
[1] = biological target: T1, Acetylcholinesterase (Rattus norvegicus) (UniProt P37136); test: Inhibition of acetylcholinesterase in Wistar rat brain homogenate at upto 10 uM by Ellman's method; format: tissue-based
T1 sequence (whole entry): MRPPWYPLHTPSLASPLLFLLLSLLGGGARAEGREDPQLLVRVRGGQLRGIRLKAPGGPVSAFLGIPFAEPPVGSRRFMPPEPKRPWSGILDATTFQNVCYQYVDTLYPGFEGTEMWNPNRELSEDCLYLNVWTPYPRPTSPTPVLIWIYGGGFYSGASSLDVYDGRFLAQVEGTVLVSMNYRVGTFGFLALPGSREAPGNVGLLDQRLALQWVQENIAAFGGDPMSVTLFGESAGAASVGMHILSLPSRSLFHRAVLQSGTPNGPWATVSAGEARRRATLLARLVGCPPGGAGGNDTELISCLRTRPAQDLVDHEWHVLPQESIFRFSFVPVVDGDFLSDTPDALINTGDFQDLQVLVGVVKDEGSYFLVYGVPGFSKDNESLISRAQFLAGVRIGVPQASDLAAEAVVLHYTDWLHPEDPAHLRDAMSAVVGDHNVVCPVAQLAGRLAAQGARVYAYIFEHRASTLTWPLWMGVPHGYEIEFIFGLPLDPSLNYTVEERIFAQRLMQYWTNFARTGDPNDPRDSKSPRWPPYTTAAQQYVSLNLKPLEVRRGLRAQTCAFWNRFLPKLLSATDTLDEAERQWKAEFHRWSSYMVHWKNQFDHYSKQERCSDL

[2] = biological target: T2, Histamine H3 receptor (Homo sapiens, UniProt Q9Y5N1); test: Antagonist activity at human histamine H3 receptor expressed in SK-N-MC cells by CRE-mediated beta-galactosidase reporter gene assay administered 10 mins before (R)-alpha-methylhistamine challenge after 6 hrs; format: functional, cell-based
T2 sequence (Q9Y5N1 whole entry): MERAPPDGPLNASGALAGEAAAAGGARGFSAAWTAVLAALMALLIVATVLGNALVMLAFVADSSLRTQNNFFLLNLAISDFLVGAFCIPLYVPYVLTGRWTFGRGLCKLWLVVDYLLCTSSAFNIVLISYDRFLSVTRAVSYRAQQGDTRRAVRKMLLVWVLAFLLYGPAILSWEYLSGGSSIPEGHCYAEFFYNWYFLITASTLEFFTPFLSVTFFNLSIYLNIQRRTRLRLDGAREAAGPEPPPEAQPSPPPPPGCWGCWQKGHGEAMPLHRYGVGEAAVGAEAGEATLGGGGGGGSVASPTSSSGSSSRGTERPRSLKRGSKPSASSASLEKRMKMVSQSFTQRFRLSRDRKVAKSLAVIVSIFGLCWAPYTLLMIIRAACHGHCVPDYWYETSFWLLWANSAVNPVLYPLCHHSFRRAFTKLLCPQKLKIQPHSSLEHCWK
Method in brief: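 SK-N-MC cells stably carrying human H3 and a β-galactosidase reporter. Compound added to medium, forskolin 5 min later, then (R)-α-methylhistamine 10 min after compound; 6 h at 37 °C. Cells lysed in phosphate assay buffer (pH 8) with 0.5% Triton and 40 mM β-mercaptoethanol; β-galactosidase read at 570 nm. Means of 4–6 experiments.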

[3] = test system: SK-N-MC; test: Cytotoxicity against human SK-N-MC cells at 1 uM after 6 hrs by MTT test; format: functional, cell-based
Method in brief: (§1)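 MTT viability test: SK-N-MC cells held 6 h with compound (1–10 µM) or vehicle. MTT (5 mg/ml stock) added for 3 h, cells washed in PBS, formazan dissolved in 0.1 N HCl in isopropanol, absorbance read at 570 nm. Viability given relative to control.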

[4] = biological target: Histamine H1 receptor (Cavia porcellus) (UniProt P31389); test: Antagonist activity at histamine H1 receptor in guinea pig terminal ileum; format: functional, tissue-based
Chain of Histamine H1 receptor (Cavia porcellus) (P31389 whole entry): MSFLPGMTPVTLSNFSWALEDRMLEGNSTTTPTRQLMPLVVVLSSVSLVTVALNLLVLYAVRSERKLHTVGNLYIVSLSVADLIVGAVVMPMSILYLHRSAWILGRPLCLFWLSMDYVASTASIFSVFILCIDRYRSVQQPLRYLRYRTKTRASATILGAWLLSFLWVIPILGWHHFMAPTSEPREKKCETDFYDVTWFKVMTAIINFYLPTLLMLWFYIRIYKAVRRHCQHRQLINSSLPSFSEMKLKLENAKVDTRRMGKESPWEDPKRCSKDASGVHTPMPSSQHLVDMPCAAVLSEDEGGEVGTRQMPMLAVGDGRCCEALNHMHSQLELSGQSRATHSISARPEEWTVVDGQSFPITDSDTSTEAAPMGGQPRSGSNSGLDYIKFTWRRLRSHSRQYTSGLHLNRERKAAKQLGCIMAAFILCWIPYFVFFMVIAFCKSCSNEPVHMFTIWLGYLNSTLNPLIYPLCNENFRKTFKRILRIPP
Method in brief: (§2)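 Guinea-pig (250–350 g) terminal ileum (H1) suspended isometrically in Krebs–Henseleit at 37 °C, aerated 95% O2–5% CO2. Cumulative histamine curves (1 nM to 1 µM) run without and with compound up to 10 µM. pKB (apparent pA2) from Furchgott's equation; pD2′ from Van Rossum's equation when antagonism was non-surmountable.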

[5] = biological target: Histamine H2 receptor (Cavia porcellus) (UniProt P47747); test: Antagonist activity at histamine H2 receptor in guinea pig atrium assessed as changes in rate of spontaneous beat at upto 10 uM; format: functional, tissue-based; conditions: Cardiac atrium
Chain of Histamine H2 receptor (Cavia porcellus) (P47747 whole entry): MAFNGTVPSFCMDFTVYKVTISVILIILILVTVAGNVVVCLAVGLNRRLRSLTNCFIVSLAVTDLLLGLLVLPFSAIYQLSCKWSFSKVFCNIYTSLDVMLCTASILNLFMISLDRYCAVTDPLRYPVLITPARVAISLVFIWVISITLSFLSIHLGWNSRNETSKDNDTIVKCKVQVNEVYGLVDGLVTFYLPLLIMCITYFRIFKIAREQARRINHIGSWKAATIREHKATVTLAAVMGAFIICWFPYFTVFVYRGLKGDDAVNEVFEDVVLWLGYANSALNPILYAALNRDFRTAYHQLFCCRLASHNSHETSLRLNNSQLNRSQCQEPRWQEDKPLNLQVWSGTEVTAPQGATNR
Method in brief: (§3)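 Guinea-pig atria (H2) in Ringer–Locke at 31 °C (mM: NaCl 154.0, KCl 5.6, CaCl2 1.08, NaHCO3 5.95, glucose 11.1), gassed 95% O2–5% CO2. Spontaneous beating rate recorded by cardiotachograph. Cumulative dimaprit curves (0.1–100 µM) run without and with compound up to 10 µM. Affinity given as pKB by Furchgott, or as pD2′ by Van Rossum if non-surmountable.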

[6] = biological target: T3, Histamine H4 receptor (Homo sapiens, UniProt Q9H3N8); test: Displacement of [3H]histamine from human histamine H4 receptor expressed in SK-N-MC cells
T3 sequence (Q9H3N8 whole entry): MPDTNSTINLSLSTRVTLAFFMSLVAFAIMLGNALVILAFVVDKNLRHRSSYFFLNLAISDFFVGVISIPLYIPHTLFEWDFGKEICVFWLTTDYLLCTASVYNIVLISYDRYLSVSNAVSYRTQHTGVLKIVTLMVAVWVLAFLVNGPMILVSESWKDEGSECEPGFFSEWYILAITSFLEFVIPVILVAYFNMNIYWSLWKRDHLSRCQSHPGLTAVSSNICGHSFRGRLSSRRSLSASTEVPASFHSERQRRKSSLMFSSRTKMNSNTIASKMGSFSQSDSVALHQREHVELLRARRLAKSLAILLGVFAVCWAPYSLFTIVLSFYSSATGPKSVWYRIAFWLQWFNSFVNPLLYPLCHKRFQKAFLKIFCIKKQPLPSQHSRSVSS

[7] = test system: SK-N-MC; test: Cytotoxicity against human SK-N-MC cells at 10 uM after 6 hrs by MTT test; format: functional, cell-based; method in brief: as §1
[8] = biological target: T2, Histamine H3 receptor; test: Displacement of [3H]RAMHA from human histamine H3 receptor expressed in SK-N-MC cells; format: cell-based
Method in brief: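 SK-N-MC membranes bearing human H3 incubated 60 min at room temperature with 0.5 nM [3H]-(R)-α-methylhistamine and competitor (0.01 nM to 10 µM). Rapid filtration, two washes in ice-cold 50 mM Tris–HCl/5 mM EDTA. Nonspecific binding with 10 µM histamine. pKi via Cheng–Prusoff; means of 4–6 experiments.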

[9] = biological target: T1, Acetylcholinesterase (Rattus norvegicus); test: Inhibition of acetylcholinesterase in Wistar rat brain homogenate at upto 1 to 100 uM by Ellman's method; format: tissue-based
Method in brief: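 Male Wistar rat (150–200 g) brain homogenate in 0.1 M phosphate buffer (pH 8.0) with DTNB (5 mM) and compound at 1–100 µM. Reaction started at 37 °C by adding acetylthiocholine (75 mM solution) and stopped after 15 min with 4% formalin. 5-Thio-2-nitrobenzoate absorbance at 412 nm. Percent inhibition versus control; reported as pIC50.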

[10] = biological target: T4, Acetylcholinesterase (Rattus norvegicus, UniProt P37136); test: Inhibition of acetylcholinesterase in Wistar rat brain homogenate by Ellman's method; format: tissue-based
T4 sequence (P37136 whole entry): T1 sequence (whole entry)

[11] = biological target: Histamine H3 receptor (Cavia porcellus) (UniProt Q9JI35); test: Antagonist activity at histamine H3 receptor in electrically-stimulated guinea pig ileum assessed as inhibition of (R)-alpha-methylhistamine-induced twitch contraction in presence of 1 uM mepyramine; format: functional, tissue-based
Chain of Histamine H3 receptor (Cavia porcellus) (Q9JI35 whole entry): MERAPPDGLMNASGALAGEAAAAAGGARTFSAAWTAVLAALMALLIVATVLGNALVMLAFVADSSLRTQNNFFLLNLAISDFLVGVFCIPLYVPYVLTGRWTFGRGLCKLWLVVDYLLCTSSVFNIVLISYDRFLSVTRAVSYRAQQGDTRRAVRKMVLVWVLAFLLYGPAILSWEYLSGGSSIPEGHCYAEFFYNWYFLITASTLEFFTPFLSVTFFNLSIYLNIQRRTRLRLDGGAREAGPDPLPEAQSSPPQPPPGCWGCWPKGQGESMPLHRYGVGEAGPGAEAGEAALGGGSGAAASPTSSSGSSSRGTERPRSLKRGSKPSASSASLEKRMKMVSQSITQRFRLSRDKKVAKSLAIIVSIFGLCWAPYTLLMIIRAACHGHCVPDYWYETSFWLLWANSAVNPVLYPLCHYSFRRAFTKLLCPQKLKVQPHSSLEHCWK
Method in brief: (§4)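 Guinea-pig ileum, electrically stimulated (0.1 Hz, 1 ms, submaximal voltage). Twitch inhibition by cumulative (R)-α-methylhistamine (1 nM to 1 µM) with 1 µM mepyramine present. Compounds tested at 1 nM to 30 µM. Potency as pKB from Furchgott's equation, or as pD2′ (Van Rossum) for non-surmountable antagonism.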

[12] = biological target: T3, Histamine H4 receptor; test: Displacement of [3H]histamine from human histamine H4 receptor expressed in SK-N-MC cells at upto 10 uM
[13] = biological target: Histamine H2 receptor (Cavia porcellus) (UniProt P47747); test: Antagonist activity at histamine H2 receptor in guinea pig atrium assessed as changes in rate of spontaneous beat at upto 3 uM; format: functional, tissue-based; conditions: Cardiac atrium; method in brief: as §3
[14] = biological target: Histamine H3 receptor (Rattus norvegicus, UniProt Q9QYN8); test: Displacement of [3H]RAMHA from histamine H3 receptor in Wistar rat brain membrane; format: cell membranes
Chain of Histamine H3 receptor (Rattus norvegicus, UniProt Q9QYN8) (Q9QYN8 whole entry): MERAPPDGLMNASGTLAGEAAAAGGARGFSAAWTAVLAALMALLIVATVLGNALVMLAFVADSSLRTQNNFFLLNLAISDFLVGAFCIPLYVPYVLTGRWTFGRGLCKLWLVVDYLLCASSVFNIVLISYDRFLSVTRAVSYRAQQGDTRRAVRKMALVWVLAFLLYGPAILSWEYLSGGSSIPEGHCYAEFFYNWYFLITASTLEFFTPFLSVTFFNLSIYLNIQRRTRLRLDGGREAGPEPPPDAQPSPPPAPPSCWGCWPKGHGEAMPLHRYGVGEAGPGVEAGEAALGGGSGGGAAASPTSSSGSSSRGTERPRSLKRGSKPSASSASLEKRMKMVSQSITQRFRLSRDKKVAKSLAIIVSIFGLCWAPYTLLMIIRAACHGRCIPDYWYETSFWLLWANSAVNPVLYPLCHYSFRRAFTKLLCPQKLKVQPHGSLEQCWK
Method in brief: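 Membranes from male Wistar rat brain (150–200 g) incubated 45 min with 0.5 nM [3H]RAMHA and compound (0.03 nM to 10 µM) in 50 mM Tris–HCl pH 7.4, 50 mM NaCl, 0.5 mM EDTA. Vacuum filtration, two ice-cold buffer rinses. Nonspecific binding set with 10 µM thioperamide. pKi by Cheng–Prusoff.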

[15] = biological target: Histamine H2 receptor (Cavia porcellus) (UniProt P47747); test: Antagonist activity at histamine H2 receptor in guinea pig atrium assessed as changes in rate of spontaneous beat at upto 1 uM; format: functional, tissue-based; conditions: Cardiac atrium; method in brief: as §3
[16] = biological target: Histamine H1 receptor (Cavia porcellus) (UniProt P31389); test: Antagonist activity at histamine H1 receptor in guinea pig terminal ileum at upto 10 uM; format: functional, tissue-based; method in brief: as §2
[17] = biological target: Histamine H3 receptor (Cavia porcellus) (UniProt Q9JI35); test: Antagonist activity at histamine H3 receptor in electrically-stimulated guinea pig ileum assessed as inhibition of (R)-alpha-methylhistamine-induced twitch contraction at upto 1 uM in presence of 1 uM mepyramine; format: functional, tissue-based; method in brief: as §4
[18] = biological target: Histamine H1 receptor (Cavia porcellus) (UniProt P31389); test: Antagonist activity at histamine H1 receptor in guinea pig terminal ileum at upto 1 uM; format: functional, tissue-based; method in brief: as §2

Structure (SMILES) | Activity [1] | pKb [2] | Activity [3] | pD2 [4] | Activity [5] | Ki [6] [nM] | Activity [7] | Ki [8] [nM] | inhibition [9] [%] | IC50 [10] [nM] | pKb [11] | Activity [12] | pKb [4] | Activity [13] | Ki [14] [nM] | Activity [15] | Activity [16] | Activity [17] | Activity [18]
CC1CC(C)CN(Cc2ccc(-c3ccc(CN4CC(C)CC(C)C4)cc3)cc2)C1 (centres undefined) | inactive | 6.19 | Not toxic | 5.08 | inactive | 13800 | Not toxic |  |  |  |  |  |  |  |  |  |  |  | 
c1cc(-c2ccc(CN3CCCCC3)cc2)ccc1CN1CCCCC1 |  | 8.77 | Not toxic | 4.84 | inactive | 25100 | Not toxic | 3.39 | 82 | 5890 | 8.58 |  |  |  |  |  |  |  | 
CC1CC(C)CN(Cc2ccc(-c3ccc(CN4CCCCC4)cc3)cc2)C1 (centres undefined) |  | 8.48 | Not toxic |  |  |  | Not toxic | 0.871 | 91 | 2400 | 9.02 | inactive | 6.15 | inactive | 2.4 |  |  |  | 
CCCN(CCC)Cc1ccc(-c2ccc(CCN3CCCCC3)cc2)cc1 |  | 8.82 | Not toxic |  |  |  | Not toxic | 3.89 | 80 | 6760 | 7.98 | inactive |  |  | 10.7 | inactive | inactive |  | 
CC(=O)N1CCN(Cc2ccc(-c3ccc(CN4CCN(C(C)=O)CC4)cc3)cc2)CC1 | inactive | 6.7 | Not toxic | 4.81 | inactive |  | Not toxic |  |  |  |  | inactive |  |  |  |  |  | inactive | 
c1cc(-c2ccc(CN3CCCCC3)cc2)ccc1CCN1CCCCC1 |  | 9.28 | Not toxic |  |  |  | Not toxic | 2 | 91 | 1100 | 8.73 | inactive |  |  | 8.32 | inactive | inactive |  | 
N#Cc1ccc(OCc2ccc(-c3ccc(CN4CCCCC4)cc3)cc2)cc1 | inactive | 7.27 | Not toxic |  |  |  | Not toxic | 75.9 |  |  | 7.27 | inactive |  |  | 70.8 | inactive | inactive |  | 
CCCCCNCc1ccc(-c2ccc(CNCCCCC)cc2)cc1 | inactive | 6.51 | Not toxic |  |  | 6460 | Not toxic |  |  |  |  |  |  |  |  | inactive |  | inactive | inactive
c1cc(-c2ccc(CNC3CCCCC3)cc2)ccc1CNC1CCCCC1 |  | 6.54 | Not toxic |  |  |  | Not toxic |  | 70 | 5130 | 5.82 | inactive |  |  |  | inactive |  |  | inactive
CCCN(CCC)C(=O)Cc1ccc(-c2ccc(CN3CCCCC3)cc2)cc1 |  | 8.16 | Not toxic |  |  |  | Not toxic | 8.51 | 80 | 11200 | 8 | inactive | 5.44 |  | 53.7 | inactive |  |  | 
CN(Cc1ccc(-c2ccc(CN(C)C3CCCCC3)cc2)cc1)C1CCCCC1 |  | 7.27 | Not toxic | 5.24 |  | 6460 | Not toxic |  | 57 | 1660 | 7.45 |  |  |  |  | inactive |  |  | 
c1cc(-c2ccc(CN3CCCCC3)cc2)ccc1CNC1CCCCC1 |  | 8.03 | Not toxic |  |  |  | Not toxic |  | 73 | 5750 | 7.59 | inactive |  |  |  | inactive | inactive |  | 
